Tests used:
[1] = Inhibition of refolded rhodanese (unknown origin) preincubated with Escherichia coli GroEL/GroES for 60 mins by measuring rhodanese enzyme activity followed by compound addition by Fe(SCN)3 dye based spectrometric analysis; design: species or system Homo sapiens
[2] = biological target: T1, Tyrosine-protein phosphatase non-receptor type 1 (Homo sapiens, UniProt P18031); experiment: Inhibition of human PTPN1 expressed in Escherichia coli Rosetta 2 (DE3) using pNPP as substrate after 45 mins by spectrophotometric method
T1 sequence (P18031 whole entry): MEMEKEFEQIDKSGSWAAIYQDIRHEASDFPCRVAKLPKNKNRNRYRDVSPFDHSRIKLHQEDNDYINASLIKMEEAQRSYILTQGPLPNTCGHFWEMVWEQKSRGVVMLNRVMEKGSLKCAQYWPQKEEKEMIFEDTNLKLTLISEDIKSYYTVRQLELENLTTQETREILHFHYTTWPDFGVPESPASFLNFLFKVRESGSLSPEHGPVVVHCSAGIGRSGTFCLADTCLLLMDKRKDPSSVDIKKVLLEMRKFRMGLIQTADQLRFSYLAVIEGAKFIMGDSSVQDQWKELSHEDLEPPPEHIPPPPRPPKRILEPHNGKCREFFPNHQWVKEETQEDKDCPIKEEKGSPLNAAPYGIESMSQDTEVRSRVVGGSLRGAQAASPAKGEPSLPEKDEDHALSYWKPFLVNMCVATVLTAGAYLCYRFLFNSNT

[3] = biological target: T2, Tyrosine-protein phosphatase non-receptor type 5 (Homo sapiens, UniProt P54829); experiment: Inhibition of human PTPN5 expressed in Escherichia coli Rosetta 2 (DE3) using pNPP as substrate after 45 mins by spectrophotometric method
T2 sequence (P54829 whole entry): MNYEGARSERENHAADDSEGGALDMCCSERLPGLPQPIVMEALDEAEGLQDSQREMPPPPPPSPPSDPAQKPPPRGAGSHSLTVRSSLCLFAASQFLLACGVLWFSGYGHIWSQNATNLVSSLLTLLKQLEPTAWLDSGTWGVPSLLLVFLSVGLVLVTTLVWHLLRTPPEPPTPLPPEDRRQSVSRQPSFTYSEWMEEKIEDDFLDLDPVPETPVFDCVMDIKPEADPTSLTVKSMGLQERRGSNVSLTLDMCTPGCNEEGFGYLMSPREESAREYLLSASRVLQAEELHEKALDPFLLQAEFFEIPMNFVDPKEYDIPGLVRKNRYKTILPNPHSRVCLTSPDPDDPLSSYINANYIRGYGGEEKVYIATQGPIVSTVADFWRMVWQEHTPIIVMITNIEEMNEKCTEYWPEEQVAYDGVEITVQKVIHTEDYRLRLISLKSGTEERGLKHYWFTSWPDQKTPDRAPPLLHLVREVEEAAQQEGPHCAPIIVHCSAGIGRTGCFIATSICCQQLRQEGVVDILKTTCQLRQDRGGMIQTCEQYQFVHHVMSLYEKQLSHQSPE

[4] = Cytotoxicity against human THLE3 cells assessed as reduction in cell viability after 48 hrs by Alamar blue assay; assay type: cell-based
Procedure, shortened: (§1)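 Alamar Blue viability read-out. Human liver (THLE-3) and kidney (HEK 293) cells incubated with compound for 48 h. Tested in dose-response to derive CC50.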

[5] = test system: Mycobacterium tuberculosis; experiment: Antitubercular activity against Mycobacterium tuberculosis H37Rv after 5 days; assay type: functional, organism-based; conditions: 120 h
[6] = biological target: T3, Malate dehydrogenase, mitochondrial (Sus scrofa, UniProt P00346); experiment: Inhibition of refolded pig heart mitochondrial MDH preincubated with Escherichia coli GroEL/GroES for 45 mins using sodium mesoxalate as substrate followed by compound addition and measured after 20 to 30 mins by spectrometric analysis
T3 sequence (P00346 whole entry): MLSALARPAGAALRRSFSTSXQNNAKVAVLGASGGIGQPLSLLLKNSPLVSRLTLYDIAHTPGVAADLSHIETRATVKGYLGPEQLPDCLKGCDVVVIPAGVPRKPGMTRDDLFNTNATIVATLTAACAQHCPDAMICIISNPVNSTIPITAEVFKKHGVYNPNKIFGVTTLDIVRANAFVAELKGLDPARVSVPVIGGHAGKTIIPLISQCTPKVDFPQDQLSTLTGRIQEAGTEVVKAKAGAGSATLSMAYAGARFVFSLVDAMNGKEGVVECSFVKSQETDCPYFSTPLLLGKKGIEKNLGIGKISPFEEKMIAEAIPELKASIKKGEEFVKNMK

E. coli GroEL/ES [7] = biological target: T4, E. coli GroEL/ES (Escherichia coli, UniProt P0A6F5); experiment: Inhibition of Escherichia coli GroEL expressed in Escherichia coli DH5alpha/Escherichia coli GroES expressed in Escherichia coli BL21 (DE3) assessed as reduction in GroEL/GroES-mediated denatured rhodanese refolding by measuring rhodanese enzyme activity after 45 mins by Fe(SCN)3 dye based spectrometric analysis
E. coli GroEL/ES [8] = biological target: T4, E. coli GroEL/ES; experiment: Inhibition of Escherichia coli GroEL expressed in Escherichia coliDH5alpha/Escherichia coli GroES expressed in Escherichia coli BL21 (DE3) assessed as reduction in GroEL/GroES-mediated denatured pig heart mitochondrial MDH refolding by measuring MDH enzyme activity using sodium mesoxalate as substrate after 20 to 40 mins by spectrometric analysis
HSP60/HSP10 = HSP60/HSP10 (Homo sapiens, UniProt P10809); experiment: Inhibition of human HSP60 expressed in Escherichia coli Rosetta 2(DE3)/human HSP10 expressed in Escherichia coli Rosetta 2(DE3) pLysS cells assessed as reduction in HSP60/HSP10-mediated denatured pig heart mitochondrial MDH refolding by measuring MDH enzyme activity using sodium mesoxalate as substrate after 40 to 60 mins by spectrometric analysis
[9] = biological target: T5, Tyrosine-protein phosphatase non-receptor type 2 (Homo sapiens, UniProt P17706); experiment: Inhibition of human PTPN2 expressed in Escherichia coli Rosetta 2 (DE3) using pNPP as substrate after 45 mins by spectrophotometric method
T5 sequence (P17706 whole entry): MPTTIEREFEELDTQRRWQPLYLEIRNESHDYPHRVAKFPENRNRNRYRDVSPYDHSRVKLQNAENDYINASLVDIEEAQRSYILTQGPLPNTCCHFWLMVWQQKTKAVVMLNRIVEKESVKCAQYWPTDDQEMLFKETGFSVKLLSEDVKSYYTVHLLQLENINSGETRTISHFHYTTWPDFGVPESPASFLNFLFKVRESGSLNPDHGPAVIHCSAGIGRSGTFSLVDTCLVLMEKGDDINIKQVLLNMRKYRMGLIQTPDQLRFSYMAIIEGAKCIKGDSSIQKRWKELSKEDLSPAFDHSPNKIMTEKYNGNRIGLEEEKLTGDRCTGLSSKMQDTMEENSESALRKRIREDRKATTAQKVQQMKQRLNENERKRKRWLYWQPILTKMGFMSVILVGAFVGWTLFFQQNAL

[10] = test system: Mycobacterium tuberculosis; experiment: Antitubercular activity against Mycobacterium tuberculosis H37Rv after 5 days at 200 uM relative to control; assay type: functional; conditions: 120 h
Procedure, shortened: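 M. tuberculosis grown in liquid culture with compound at a fixed 200 μM for 5 days. Growth inhibition expressed as percent of control.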

[11] = biological target: T6, Phosphotyrosine protein phosphatase (Mycobacterium tuberculosis, UniProt A0A045ISB3); experiment: Inhibition of Mycobacterium tuberculosis His-tagged PtpB expressed in Escherichia coli Rosetta 2 (DE3) using pNPP as substrate after 30 mins by spectrophotometric method
T6 sequence (A0A045ISB3 whole entry): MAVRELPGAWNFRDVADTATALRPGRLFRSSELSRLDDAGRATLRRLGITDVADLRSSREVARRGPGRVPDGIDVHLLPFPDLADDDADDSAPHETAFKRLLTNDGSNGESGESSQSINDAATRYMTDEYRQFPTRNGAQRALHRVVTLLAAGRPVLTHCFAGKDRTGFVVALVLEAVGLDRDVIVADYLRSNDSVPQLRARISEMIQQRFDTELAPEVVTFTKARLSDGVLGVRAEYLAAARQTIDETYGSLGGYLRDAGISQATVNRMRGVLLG

[12] = Cytotoxicity against human HEK293 cells assessed as reduction in cell viability after 48 hrs by Alamar blue assay; assay type: cell-based; procedure, shortened: as §1

T4 sequence (P0A6F5 whole entry, looked up): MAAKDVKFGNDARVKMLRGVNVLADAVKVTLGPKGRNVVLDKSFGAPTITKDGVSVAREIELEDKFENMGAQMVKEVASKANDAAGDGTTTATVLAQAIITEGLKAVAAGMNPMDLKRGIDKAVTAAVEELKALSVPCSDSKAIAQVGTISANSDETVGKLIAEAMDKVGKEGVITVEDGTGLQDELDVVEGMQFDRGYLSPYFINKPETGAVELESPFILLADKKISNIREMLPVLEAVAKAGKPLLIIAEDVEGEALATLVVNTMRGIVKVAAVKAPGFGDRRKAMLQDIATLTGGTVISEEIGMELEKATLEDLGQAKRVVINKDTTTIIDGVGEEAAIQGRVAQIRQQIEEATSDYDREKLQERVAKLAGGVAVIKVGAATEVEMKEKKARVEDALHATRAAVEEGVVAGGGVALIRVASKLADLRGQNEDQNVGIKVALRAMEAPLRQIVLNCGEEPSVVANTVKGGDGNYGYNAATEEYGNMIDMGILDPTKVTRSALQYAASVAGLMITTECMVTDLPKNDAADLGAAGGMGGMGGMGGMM
Chain of HSP60/HSP10 (P10809 whole entry): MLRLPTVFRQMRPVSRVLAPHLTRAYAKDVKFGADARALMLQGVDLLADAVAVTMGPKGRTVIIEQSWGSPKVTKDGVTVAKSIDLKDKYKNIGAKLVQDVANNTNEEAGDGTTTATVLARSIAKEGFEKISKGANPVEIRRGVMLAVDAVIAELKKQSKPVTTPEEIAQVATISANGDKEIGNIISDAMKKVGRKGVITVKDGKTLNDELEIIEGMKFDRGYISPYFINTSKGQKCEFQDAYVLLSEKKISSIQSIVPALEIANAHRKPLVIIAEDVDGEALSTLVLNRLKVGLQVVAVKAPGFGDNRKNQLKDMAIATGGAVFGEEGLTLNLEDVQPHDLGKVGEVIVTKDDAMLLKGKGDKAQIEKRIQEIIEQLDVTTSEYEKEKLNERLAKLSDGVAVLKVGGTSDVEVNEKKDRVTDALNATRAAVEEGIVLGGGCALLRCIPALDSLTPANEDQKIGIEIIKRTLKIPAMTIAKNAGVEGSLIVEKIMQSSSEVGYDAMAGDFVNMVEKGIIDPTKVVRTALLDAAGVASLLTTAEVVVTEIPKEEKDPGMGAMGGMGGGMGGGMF
Chain of HSP60/HSP10 (P61604 whole entry, further chain): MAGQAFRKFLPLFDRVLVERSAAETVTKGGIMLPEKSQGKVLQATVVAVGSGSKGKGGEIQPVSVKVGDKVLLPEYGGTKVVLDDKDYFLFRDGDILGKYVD

SMILES	IC50 [1] [µM]	IC50 [2] [µM]	IC50 [3] [µM]	CC50 at 48 h [4] [µM]	EC50 [5] [µM]	IC50 [6] [µM]	IC50 (E. coli GroEL/ES [7]) [µM]	IC50 (E. coli GroEL/ES [8]) [µM]	IC50 (HSP60/HSP10) [µM]	IC50 [9] [µM]	inhibition at 200 µM [10] [%]	IC50 [11] [µM]	CC50 at 48 h [12] [µM]
O=S(=O)(Nc1ccc(-c2nc3ccccc3o2)cc1)c1cccc(C(F)(F)F)c1	> 100	44	40	82	> 200	> 63	170	53	57	48	50	49	> 100
O=S(=O)(Nc1ccc(-c2nc3ccccc3o2)cc1)c1cccc(F)c1	> 100	62	54	> 100	185	> 63	225	92	71	80	80	91	> 100
COc1ccccc1S(=O)(=O)Nc1ccc2oc(-c3ccccc3)nc2c1	> 100	37	38	29		> 63	89	85	> 100	34	3	67	41
O=S(=O)(Nc1ccc2oc(-c3ccccc3)nc2c1)c1ccc(Cl)c(C(F)(F)F)c1	> 100	40	28	47		> 63	132	92	> 100	34	0	40	66
O=S(=O)(Nc1ccc2oc(-c3ccccc3)nc2c1)c1ccc(F)cc1	> 100	78	41	38		> 63	195	> 100	> 100	61	47	85	68
O=S(=O)(Nc1ccc2oc(-c3ccccc3)nc2c1)c1ccc(Cl)cc1	> 100	44	26	40		> 63	149	> 100	> 100	35	0	56	65
O=S(=O)(Nc1ccc2oc(-c3ccccc3)nc2c1)c1ccccc1F	> 100	59	44	53		> 63	171	> 100	> 100	69	12	80	72
O=S(=O)(Nc1ccc(-c2nc3ccccc3o2)cc1)c1ccc(Cl)c(C(F)(F)F)c1	> 100	28	34	81		> 63	67	23	12	28	18	29	69
O=S(=O)(Nc1ccc2oc(-c3ccccc3)nc2c1)c1cccc(O)c1	> 100	> 100	72	79		> 63	103	58	76	> 100	3	98	> 100
Cc1cccc(S(=O)(=O)Nc2ccc(-c3nc4ccccc4o3)cc2)c1	> 100	37	28	81		> 63	165	92	> 100	40	13	40	> 100
CS(=O)(=O)Nc1ccc(-c2nc3ccccc3o2)cc1	> 100	> 100	> 100	> 100		> 63	> 250	> 100	> 100	> 100	23	> 100	> 100
O=[N+]([O-])c1cc(S(=O)(=O)Nc2ccc3oc(-c4ccccc4)nc3c2)ccc1Cl	> 100	35	32	25		> 63	18	16	17	40	1	33	90
O=S(=O)(Nc1ccc(-c2nc3ccccc3o2)cc1)c1ccccc1F	> 100	55	70	> 100		> 63	180	> 100	> 100	80	8	85	> 100
COc1ccc(Cl)cc1S(=O)(=O)Nc1ccc(-c2nc3ccccc3o2)cc1	> 100	21	37	42		> 63	83	59	> 100	28	0	29	75

Reference: ChEMBL document CHEMBL4387722
